Experimental data from ChEMBL document CHEMBL4765345, “Design, synthesis, and biological evaluation of dual targeting inhibitors of histone deacetylase 6/8 and bromodomain BRPF1” (Eur J Med Chem, 2020).
pIC50: −log10 of the molar value.

Legend:
HL-60 = experiment: Antiproliferative activity against human HL60 assessed as reduction in cell growth at 100 uM by CellTiter-non radioactive cell proliferation assay; assay type: functional
Histone deacetylase 1 = Histone deacetylase 1 (Homo sapiens, UniProt Q13547); experiment: Inhibition of recombinant human HDAC1 at 1 uM using Z-(Ac)Lys-AMC as substrate after 90 mins by fluorescence based micro plate assay
Outline: (§1)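 Recombinant human HDAC1 or HDAC6 incubated 90 min at 37 °C with 10.5 μM ZMAL (Z-(Ac)Lys-AMC) and increasing inhibitor concentrations, using a homogeneous fluorescence assay. Fluorescence read at Ex 390/Em 460 nm.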

THP-1 = experiment: Antiproliferative activity against human THP-1 assessed as reduction in cell growth at 20 uM by CellTiter-non radioactive cell proliferation assay; assay type: functional
HEK293 = experiment: Cytotoxicity against human HEK293 assessed as reduction in cell viability incubated for 24 hrs by AlamarBlue assay; assay type: cell-based; settings: hek293, 24 h
Outline: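 HEK293 cells were grown at 37 °C under 5% CO2 in DMEM with 10% FCS and 5 mM glutamine and seeded at 1.5 x 10³ cells per well. Compound at 50 μM was added at once. After 24 h AlamarBlue was added for another 21 h, and fluorescence was read at Ex 560/Em 590 nm. Triplicates over three independent experiments.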

[1] = target: T1, Protein deacetylase HDAC6 (Homo sapiens) (UniProt Q9UBN7); experiment: Inhibition of recombinant human HDAC6 at 10 uM using Z-(Ac)Lys-AMC as substrate after 90 mins by fluorescence based micro plate assay; outline: as §1
T1 sequence (whole entry): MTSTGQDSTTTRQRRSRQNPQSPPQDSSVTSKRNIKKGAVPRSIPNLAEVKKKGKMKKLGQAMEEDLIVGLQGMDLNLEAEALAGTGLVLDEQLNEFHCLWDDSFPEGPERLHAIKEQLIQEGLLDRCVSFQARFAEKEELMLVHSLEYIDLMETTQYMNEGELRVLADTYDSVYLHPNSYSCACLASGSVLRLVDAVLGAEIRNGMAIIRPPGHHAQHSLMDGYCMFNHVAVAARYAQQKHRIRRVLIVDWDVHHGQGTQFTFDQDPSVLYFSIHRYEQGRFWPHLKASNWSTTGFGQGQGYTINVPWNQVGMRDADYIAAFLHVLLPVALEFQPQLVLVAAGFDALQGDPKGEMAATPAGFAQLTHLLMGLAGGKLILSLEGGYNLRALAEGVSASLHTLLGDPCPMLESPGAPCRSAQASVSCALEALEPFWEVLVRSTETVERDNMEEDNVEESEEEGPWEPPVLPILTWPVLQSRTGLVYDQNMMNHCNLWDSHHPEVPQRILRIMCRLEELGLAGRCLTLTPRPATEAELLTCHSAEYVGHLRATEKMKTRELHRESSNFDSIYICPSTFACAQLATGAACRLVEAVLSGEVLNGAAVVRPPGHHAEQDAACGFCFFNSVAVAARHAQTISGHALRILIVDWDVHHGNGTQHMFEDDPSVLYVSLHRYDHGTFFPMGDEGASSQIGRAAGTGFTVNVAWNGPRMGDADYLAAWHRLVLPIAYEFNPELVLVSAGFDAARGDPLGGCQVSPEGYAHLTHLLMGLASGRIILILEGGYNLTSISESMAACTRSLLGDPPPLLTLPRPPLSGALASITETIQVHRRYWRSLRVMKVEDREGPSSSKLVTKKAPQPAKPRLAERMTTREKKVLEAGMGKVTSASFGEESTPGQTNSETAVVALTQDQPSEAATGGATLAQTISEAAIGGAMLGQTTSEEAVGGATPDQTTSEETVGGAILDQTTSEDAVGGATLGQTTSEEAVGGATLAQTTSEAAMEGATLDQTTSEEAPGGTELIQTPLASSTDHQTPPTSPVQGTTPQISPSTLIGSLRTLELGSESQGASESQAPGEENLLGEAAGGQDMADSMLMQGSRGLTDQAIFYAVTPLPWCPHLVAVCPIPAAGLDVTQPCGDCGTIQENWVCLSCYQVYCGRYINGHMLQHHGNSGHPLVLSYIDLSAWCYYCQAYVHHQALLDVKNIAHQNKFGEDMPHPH

Histone deacetylase 8 = target: T2, Histone deacetylase 8 (Homo sapiens, UniProt Q9BY41); experiment: Inhibition of human recombinant HDAC8 using H2N-Arg-His-Lys(Ac)-Lys(Ac)-AMC as substrate after 90 mins by fluorescence based micro plate assay
T2 sequence (Q9BY41 whole entry): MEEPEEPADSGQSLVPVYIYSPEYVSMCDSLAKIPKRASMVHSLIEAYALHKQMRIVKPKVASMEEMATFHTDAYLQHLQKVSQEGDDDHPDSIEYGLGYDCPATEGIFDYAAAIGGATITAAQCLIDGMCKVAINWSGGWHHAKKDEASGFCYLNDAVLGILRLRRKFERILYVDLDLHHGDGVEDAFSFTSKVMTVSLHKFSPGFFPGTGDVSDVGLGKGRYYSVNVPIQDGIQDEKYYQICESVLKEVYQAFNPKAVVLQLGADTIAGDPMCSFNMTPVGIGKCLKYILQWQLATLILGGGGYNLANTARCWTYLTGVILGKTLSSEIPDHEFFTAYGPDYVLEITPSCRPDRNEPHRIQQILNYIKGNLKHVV

Sequence of Histone deacetylase 1 (Q13547 whole entry): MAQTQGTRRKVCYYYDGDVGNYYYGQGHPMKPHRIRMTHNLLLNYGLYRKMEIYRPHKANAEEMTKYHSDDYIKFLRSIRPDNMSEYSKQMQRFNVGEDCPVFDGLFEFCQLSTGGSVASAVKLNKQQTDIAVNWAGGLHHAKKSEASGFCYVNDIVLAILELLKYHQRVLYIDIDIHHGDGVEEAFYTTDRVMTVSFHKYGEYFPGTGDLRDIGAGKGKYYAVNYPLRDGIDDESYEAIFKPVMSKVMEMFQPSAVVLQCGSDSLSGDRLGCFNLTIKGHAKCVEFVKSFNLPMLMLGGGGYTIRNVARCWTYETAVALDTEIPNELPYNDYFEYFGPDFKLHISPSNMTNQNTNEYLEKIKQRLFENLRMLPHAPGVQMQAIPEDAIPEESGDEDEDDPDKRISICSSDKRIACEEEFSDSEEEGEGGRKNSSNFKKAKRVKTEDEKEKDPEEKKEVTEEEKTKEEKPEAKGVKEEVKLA

Structure (SMILES): COc1ccc(C(=O)NO)cc1S(=O)(=O)Nc1ccc2c(c1)cc(C)c(=O)n2C
- inhibition at 100 µM (HL-60): 39%
- inhibition (Histone deacetylase 1): 6%
- inhibition at 20 µM (THP-1): 32%
- Activity (HEK293): Non-Toxic
- inhibition [1]: 64%
- pIC50 (Histone deacetylase 8): 6.35
